# Measured values taken from PubChem BioAssay AID651654 (Broad Institute, 2012).
# The campaign covered roughly 360,000 compounds. About 740 (0.21%) were called active. The entries come from a sample that favours actives as a whole. Unmarked numbers belong to inactive results.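 How the source made its calls: active means mean lysis activity across replicates of at least 80%, whatever share of replicates individually reach that level; inactive means mean lysis activity below 80%.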
# Test: fungicidal lysis via adenylate kinase leakage – AK release luminescence, single concentration, primary screen (AID 651654)
# Settings: C. neoformans lysis, 4 h, at 15 µM, hits give high values, normalised: neutral wells 0, clomiphene wells 100
# In short: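 Material: C. neoformans cells | Amount: Yeast cell density of 5 × 10^6 cells/mL | Medium: Fresh YPD growth medium | Dosing: Single dose | Times: Static 4 h at 37 °C with compound, 1 h detection | Detection: AK luminescence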
row,SMILES,lysis activity
1,Cc1noc(C)c1NC(=O)Nc1ccc2c(c1)CC(=O)N([C@@H](C)CO)C[C@H](C)[C@@H](CN(C)CC1CCCCC1)O2,4.38%
2,O=C(c1ccncc1)N1CC[C@@H]2[C@H]1c1cc(Br)ccc1N[C@@H]2CO,-16.8%
3,CO[C@@H]1CN(C)C(=O)c2cc(NC(=O)C3CC3)ccc2OC[C@@H](C)N(Cc2ccc(F)cc2)C[C@@H]1C,1.45%
4,C[C@H](NC(=O)C[C@@H]1CC[C@@H](NC(=O)Cc2ccccn2)[C@@H](CO)O1)c1ccccc1,0.182%
5,CNC[C@H]1Oc2ccc(NS(=O)(=O)c3ccc(F)cc3)cc2C(=O)N([C@@H](C)CO)C[C@@H]1C,3.02%
6,CO[C@H]1CN(C)C(=O)c2cc(NC(=O)C3CC3)ccc2OC[C@@H](C)N(Cc2cc(F)ccc2F)C[C@H]1C,0.743%
7,C/C=C/c1cnc2c(c1)C(=O)N([C@@H](C)CO)C[C@@H](C)[C@H](CN(C)Cc1cncnc1)O2,-1.92%
8,CCCNC(=O)N1[C@@H]2c3cccc(=O)n3C[C@H]1[C@H](CO)[C@H]2C(=O)NCC(F)(F)F,-3.09%
9,C[C@H]1CN([C@@H](C)CO)C(=O)c2cc(NS(=O)(=O)c3cn(C)cn3)ccc2O[C@H]1CN(C)CC1CCCCC1,-5.59%
10,COc1cccc(S(=O)(=O)Nc2ccc3c(c2)[C@H]2C[C@H](CC(=O)O)O[C@H](CO)[C@H]2O3)c1,-0.106%
11,C[C@@H]1CCCCO[C@@H](CN(C)S(C)(=O)=O)[C@H](C)CN([C@@H](C)CO)C(=O)c2cc(NS(=O)(=O)c3cccs3)ccc2O1,0.965%
12,C[C@H](CO)N1C[C@H](C)[C@H](CN(C)Cc2ccc(C(F)(F)F)cc2)Oc2c(NC(=O)C3CCOCC3)cccc2C1=O,0.0275%
13,O=C(C[C@@H]1C=C[C@@H](NC(=O)c2ccc3c(c2)OCO3)[C@H](CO)O1)NC1Cc2ccccc2C1,1.22%
14,CO[C@@H]1CN(C)C(=O)c2cc(NC(=O)c3ccccc3)ccc2OC[C@@H](C)N(C(C)=O)C[C@@H]1C,-6.13%
15,Cc1cccc(S(=O)(=O)N2CC[C@@H]3[C@H]2c2cc(C#Cc4ccc(F)cc4)ccc2N[C@@H]3CO)c1,-3.22%
16,O=C(C[C@@H]1C[C@H]2c3cc(NC(=O)C4CCOCC4)ccc3O[C@H]2[C@@H](CO)O1)NCCN1CCCCC1,60.8%
17,Cc1cc(C(=O)Nc2ccc3c(c2)C(=O)N(C)[C@@H]2CC[C@@H](CC(=O)NC4CCCC4)O[C@@H]2CO3)no1,1.38%
18,C[C@@H]1CCCCO[C@H](CN(C)S(C)(=O)=O)[C@@H](C)CN([C@H](C)CO)C(=O)c2cc(NC(=O)Nc3ccc4c(c3)OCO4)ccc2O1,50.4%
19,Cc1ccc(S(=O)(=O)Nc2ccc3c(c2)C(=O)N([C@@H](C)CO)C[C@H](C)[C@H](CN(C)C(=O)Nc2ccc(C(F)(F)F)cc2)O3)cc1,100% (active)
20,CO[C@@H]1CN(C)C(=O)c2ccc(NC(=O)C3CC3)cc2OC[C@@H](C)N(CC2CCOCC2)C[C@H]1C,61.5%
21,C[C@@H]1CN([C@@H](C)CO)C(=O)Cc2cc(NC(=O)Nc3ccc4c(c3)OCO4)ccc2O[C@@H]1CN(C)CC1CCCCC1,5.47%
22,O=C(C[C@@H]1CC[C@@H]2[C@H](COC[C@H](O)CN2Cc2cccc(-c3ccncc3)c2)O1)N1CCOCC1,-0.0585%
23,CC(C)NC(=O)N(C)C[C@H]1Oc2c(NC(=O)c3ccncc3)cccc2C(=O)N([C@@H](C)CO)C[C@H]1C,-2.5%

row,SMILES,lysis activity
1,Cc1noc(C)c1NC(=O)Nc1ccc2c(c1)C(=O)N([C@@H](C)CO)C[C@H](C)[C@H](CN(C)CC1CCCCC1)O2,80.5% (active)
2,O=C(Nc1ccccc1)N1C[C@H]2[C@@H](c3ccccc31)[C@@H](CO)N2Cc1cocn1,-2.69%
3,C[C@H]1CN([C@@H](C)CO)C(=O)c2cccc(NC(=O)Nc3ccccc3)c2O[C@@H]1CN(C)S(C)(=O)=O,0.333%
4,COCC(=O)Nc1ccc2c(c1)OC[C@H](C)N(C(=O)c1ccccn1)C[C@@H](C)[C@H](OC)CN(C)C2=O,0.52%
5,O=C(C[C@@H]1CC[C@H](NC(=O)Nc2ccc(F)cc2)[C@H](CO)O1)NCc1ccccn1,-0.684%
6,C[C@H]1CN([C@@H](C)CO)C(=O)c2ccccc2-c2ccccc2CO[C@H]1CN(C)S(=O)(=O)c1ccccc1C#N,1.59%
7,Cc1ccc(S(=O)(=O)Nc2ccc3c(c2)C(=O)N([C@@H](C)CO)C[C@@H](C)[C@@H](CN(C)Cc2ccc(C(F)(F)F)cc2)OCCCC[C@@H](C)O3)cc1,54.9%
8,CO[C@@H]1CN(C)C(=O)c2cc(NC(=O)c3ccno3)ccc2OC[C@@H](C)N(S(C)(=O)=O)C[C@@H]1C,0.04%
9,C[C@@H]1CN([C@H](C)CO)S(=O)(=O)c2ccc(C3=CCCC3)cc2O[C@H]1CN(C)C(=O)c1ccccc1,2.54%
10,Cc1ccc(S(=O)(=O)Nc2ccc3c(c2)C(=O)N([C@H](C)CO)C[C@@H](C)[C@H](CN(C)C(=O)Nc2ccc(C(F)(F)F)cc2)OCCCC[C@H](C)O3)cc1,-2.02%
11,C[C@@H]1CN([C@H](C)CO)C(=O)c2cc(NC(=O)CCCN(C)C)ccc2O[C@H]1CN(C)Cc1ccc(C(=O)O)cc1,-1.44%
12,C[C@@H]1CN([C@@H](C)CO)S(=O)(=O)c2ccc(-c3ccc(C(=O)N(C)C)cc3)cc2O[C@@H]1CN(C)C(=O)Cc1ccccn1,0.616%
13,Cc1ccc(S(=O)(=O)N[C@@H]2CC[C@H](CCNC(=O)C3CCOCC3)O[C@@H]2CO)cc1,-6.3%
14,CCCNC(=O)Nc1ccc2c(c1)OC[C@H](C)N(Cc1ccccc1)C[C@H](C)[C@H](OC)CN(C)C2=O,-0.367%
15,CC(C)NC(=O)N(C)C[C@H]1Oc2cc(-c3cncnc3)ccc2S(=O)(=O)N([C@@H](C)CO)C[C@H]1C,-2.43%
16,C[C@H](CO)N1C[C@H](C)[C@@H](CN(C)C(=O)C2CCOCC2)Oc2cc(-c3ccc(C(=O)N(C)C)cc3)ccc2S1(=O)=O,-2.86%
17,C[C@H]1CN([C@@H](C)CO)C(=O)c2cc(NC(=O)Cn3cnnn3)ccc2O[C@H]1CN(C)Cc1ccc(C(=O)O)cc1,-7.7%
18,C[C@H]1CN([C@@H](C)CO)C(=O)c2cccc(NC(=O)Nc3ccccc3)c2O[C@@H]1CN(C)S(=O)(=O)c1ccc(F)cc1,-1.52%
19,CCC(=O)Nc1ccc2c(c1)C(=O)N(C)[C@H]1CC[C@H](CC(=O)NC3Cc4ccccc4C3)O[C@H]1CO2,-0.192%
20,CCN1[C@@H]2c3ccc(C4=CCCC4)c(=O)n3C[C@@H]2[C@@H](CO)[C@@H]1C(=O)NCc1ccccn1,1.37%
21,C[C@H]1CN([C@@H](C)CO)C(=O)c2cc(NC(=O)Nc3ccc4c(c3)OCO4)ccc2O[C@@H]1CN(C)CC1CCCCC1,81.3% (active)
22,CC(=O)N(C)C[C@@H]1Oc2cc(-c3cncnc3)ccc2S(=O)(=O)N([C@@H](C)CO)C[C@H]1C,0.747%
23,COc1cccc(S(=O)(=O)N2C[C@@H](O)COC[C@H]3O[C@H](CC(=O)N4CCCCC4)CC[C@@H]32)c1,52.9%

row,SMILES,lysis activity
1,CO[C@@H]1CN(C)C(=O)c2cc(NC(=O)C3CC3)ccc2OC[C@H](C)N(Cc2ccc(F)cc2)C[C@@H]1C,0.205%
2,Cc1noc(C)c1S(=O)(=O)Nc1ccc2c(c1)C(=O)N([C@@H](C)CO)C[C@H](C)[C@H](CN(C)CC1CCCCC1)OCCCC[C@H](C)O2,1.9%
3,COc1ccc(NC(=O)N[C@@H]2C=C[C@H](CC(=O)NC3CCC3)O[C@@H]2CO)cc1,-0.593%
4,Cc1noc(C)c1NC(=O)N(C)C[C@@H]1Oc2ccc(NC(=O)Nc3cccc4ccccc34)cc2CC(=O)N([C@@H](C)CO)C[C@H]1C,41.1%
5,COc1ccc(S(=O)(=O)N(C)C[C@H]2Oc3ccc(NC(=O)Nc4c(C)noc4C)cc3C(=O)N([C@H](C)CO)C[C@H]2C)cc1,-3.44%
6,COC(=O)C[C@H]1C[C@H]2c3cc(NC(=O)Nc4ccccc4F)ccc3O[C@H]2[C@H](CO)O1,11.5%
7,N#C[C@H]1[C@H](c2ccc(-c3ccccc3)cc2)[C@@H](CO)N1C(=O)Cc1ccccc1,0.774%
8,C[C@H](CO)N1C[C@H](C)[C@H](CN(C)C(=O)c2ccccc2)OCCCC[C@H](C)Oc2ccc(N(C)C)cc2C1=O,1.62%
9,CO[C@@H]1CN(C)C(=O)c2ccc(NC(=O)Nc3c(C)noc3C)cc2OC[C@@H](C)NC[C@H]1C,-0.469%
10,COCC(=O)N(C)C[C@@H]1Oc2cc(C#CCC(C)C)ccc2S(=O)(=O)N([C@@H](C)CO)C[C@@H]1C,0.182%
11,CC(C)C#Cc1ccc2c(c1)O[C@H](CN(C)Cc1ccccc1)[C@H](C)CN([C@@H](C)CO)S2(=O)=O,14.5%
12,C[C@@H]1CN([C@H](C)CO)C(=O)c2cccc(NS(=O)(=O)c3cn(C)cn3)c2O[C@H]1CN(C)CC1CC1,-3.67%
13,C[C@H]1CN([C@@H](C)CO)C(=O)c2cc(NS(C)(=O)=O)ccc2O[C@H]1CN(C)C(=O)Nc1ccc(C(F)(F)F)cc1,2.09%
14,CO[C@@H]1CN(C)C(=O)c2ccc(NS(=O)(=O)c3ccc(Cl)cc3)cc2OC[C@H](C)N(C(=O)NC(C)C)C[C@H]1C,-5.3%
15,COCC(=O)N(C)C[C@H]1Oc2cc(C#C[C@@H](C)O)ccc2S(=O)(=O)N([C@H](C)CO)C[C@H]1C,9.52%
16,C[C@H](CO)N1C[C@H](C)[C@@H](CN(C)Cc2ccc(C(=O)Nc3ccccc3N)cc2)Oc2c(NC(=O)C3CC3)cccc2C1=O,-0.959%
17,O=C(C[C@@H]1C[C@@H]2c3cc(NS(=O)(=O)c4ccc(F)cc4)ccc3O[C@@H]2[C@@H](CO)O1)N1CCOCC1,-1.76%
18,O=C(CN1CCOCC1)NC[C@@H]1N[C@@H](CO)[C@@H]1c1ccc(-c2ccccc2)cc1,4.94%
19,COc1cccc(-c2ccc3n(c2=O)C[C@@H]2[C@@H](CO)[C@H](C(=O)NCC4CC4)N(C(=O)NC(C)C)[C@H]32)c1,-2.16%
20,CO[C@H]1CN(C)C(=O)c2ccc(NC(=O)C3CC3)cc2OC[C@@H](C)N(Cc2ccc(F)cc2)C[C@@H]1C,95.3% (active)
21,O=C(Nc1ccc(F)cc1)N1C[C@@H]2[C@H](c3ccccc31)[C@H](CO)N2Cc1ccccc1,-1.33%
22,Cc1noc(C)c1NC(=O)Nc1ccc2c(c1)C(=O)N([C@@H](C)CO)C[C@@H](C)[C@H](CN(C)C)O2,-2.64%
